Data taken from ChEMBL document CHEMBL1122798, “Trypanocidal 1,3-arylene diketone bis(guanylhydrazone)s. Structure-activity relationships among substituted and heterocyclic analogues” (1984).

Assays:
Assay type in all cases: functional
Mus musculus [1] = assay: Compound was tested for Trypanocidal Activity in mice at 150 mg/kg; 0/5
Mus musculus [2] = assay: Compound was tested for Trypanocidal Activity in mice at 60 mg/kg; 0/5
Mus musculus [3] = assay: Compound was tested for Trypanocidal Activity in mice at 40 mg/kg; 0/5
Mus musculus [4] = assay: Compound was tested for Trypanocidal Activity in mice at 100 mg/kg; 0/5
Mus musculus [5] = assay: Compound was tested for Trypanocidal Activity in mice at 15 mg/kg; 0/10
Mus musculus [6] = assay: Compound was tested for Trypanocidal Activity in mice at 40 mg/kg; 13/15
Mus musculus [7] = assay: Compound was tested for Trypanocidal Activity in mice at 25 mg/kg; 16/20
Mus musculus [8] = assay: Compound was tested for Trypanocidal Activity in mice at 6 mg/kg; 0/20
Mus musculus [9] = assay: Compound was tested for Trypanocidal Activity in mice at 10 mg/kg; 11/30
Mus musculus [10] = species: Mus musculus; assay: Effective dose against Trypanosoma brucei infection in mice
Method in brief: (§1)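 Female Swiss-Webster mice (20–25 g) were infected ip with 5×10^4 T. brucei EATRO 110 organisms in fresh mouse blood diluted with minimum essential medium. Groups of 5 or 10 received a single ip dose in normal saline (solution or milled suspension, 20 μL/g) 6 h post-infection. Deaths within 72 h were scored as toxic. Survivors aparasitemic at 28 days (tail-blood wet films, phase contrast) counted as cures. ED50 was computed by Bliss/Litchfield–Wilcoxon, excluding toxic dosages.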

Mus musculus [11] = assay: Compound was tested for Trypanocidal Activity in mice at 100 mg/kg; 1/5
Mus musculus [12] = assay: Compound was tested for Trypanocidal Activity in mice at 60 mg/kg; 5/5
Mus musculus [13] = assay: Compound was tested for Trypanocidal Activity in mice at 15 mg/kg; 14/25
Mus musculus [14] = assay: Compound was tested for Trypanocidal Activity in mice at 4 mg/kg; 0/10
Mus musculus [15] = assay: Compound was tested for Trypanocidal Activity in mice at 60 mg/kg; 9/25; method in brief: as §1
Mus musculus [16] = assay: Compound was tested for Trypanocidal Activity in mice at 6 mg/kg; 0/5
Mus musculus [17] = assay: Compound was tested for Trypanocidal Activity in mice at 40 mg/kg; 12/25
Mus musculus [18] = assay: Compound was tested for Trypanocidal Activity in mice at 150 mg/kg; 1/5
Mus musculus [19] = assay: Compound was tested for Trypanocidal Activity in mice at 10 mg/kg; 0/5
Mus musculus [20] = assay: Compound was tested for Trypanocidal Activity in mice at 25 mg/kg; 1/20
Mus musculus [21] = assay: Compound was tested for Trypanocidal Activity in mice at 100 mg/kg; 3/10
Mus musculus [22] = assay: Compound was tested for Trypanocidal Activity in mice at 25 mg/kg; 0/15
Mus musculus [23] = assay: Compound was tested for Trypanocidal Activity in mice at 4 mg/kg; 9/10
Mus musculus [24] = assay: Compound was tested for Trypanocidal Activity in mice at 0.4 mg/kg; 19/35
Mus musculus [25] = assay: Compound was tested for Trypanocidal Activity in mice at 10 mg/kg; 10/10
Mus musculus [26] = assay: Compound was tested for Trypanocidal Activity in mice at 25 mg/kg; 4/5
Mus musculus [27] = assay: Compound was tested for Trypanocidal Activity in mice at 1.5 mg/kg; 10/10
Mus musculus [28] = assay: Compound was tested for Trypanocidal Activity in mice at 0.6 mg/kg; 20/30
Mus musculus [29] = assay: Compound was tested for Trypanocidal Activity in mice at 6 mg/kg; 20/20
Mus musculus [30] = assay: Compound was tested for Trypanocidal Activity in mice at 2.5 mg/kg; 20/20
Mus musculus [31] = assay: Compound was tested for Trypanocidal Activity in mice at 0.15 mg/kg; 0/10
Mus musculus [32] = assay: Compound was tested for Trypanocidal Activity in mice at 15 mg/kg; 10/10
Mus musculus [33] = assay: Compound was tested for Trypanocidal Activity in mice at 1.0 mg/kg; 8/10
Mus musculus [34] = assay: Compound was tested for Trypanocidal Activity in mice at 0.25 mg/kg; 0/30
Mus musculus [35] = assay: Compound was tested for Trypanocidal Activity in mice at 25 mg/kg; 0/5
Mus musculus [36] = assay: Compound was tested for Trypanocidal Activity in mice at 15 mg/kg; 0/5
Mus musculus [37] = assay: Compound was tested for Trypanocidal Activity in mice at 40 mg/kg; 1/5
Mus musculus [38] = assay: Compound was tested for Trypanocidal Activity in mice at 6 mg/kg; 9/20
Mus musculus [39] = assay: Compound was tested for Trypanocidal Activity in mice at 15 mg/kg; 16/20
Mus musculus [40] = assay: Compound was tested for Trypanocidal Activity in mice at 4 mg/kg; 0/5
Mus musculus [41] = assay: Compound was tested for Trypanocidal Activity in mice at 10 mg/kg; 14/20
Mus musculus [42] = assay: Compound was tested for Trypanocidal Activity in mice at 25 mg/kg; 7/10

**Q.** Which Cures/total (Mus musculus [1]) does the source give for C/C(=N\NC(=N)N)c1cc(/C(C)=N/NC(=N)N)c(C)nc1C.CS(=O)(=O)O.Cl.Cl here?
**A.** The Cures/total was 0.

**Q.** And the Cures/total (Mus musculus [2])?
**A.** The Cures/total was 0.

**Q.** And the Cures/total (Mus musculus [3])?
**A.** The Cures/total was 0.

**Q.** What about the Cures/total (Mus musculus [4]) of the same compound?
**A.** Its Cures/total is 0.

**Q.** And the Cures/total (Mus musculus [5])?
**A.** The Cures/total was 0.

**Q.** How did the Cures/total (Mus musculus [6]) turn out when C/C(=N\NC(=N)N)c1ccc(/C(C)=N/NC(=N)N)s1.CC(C)O.Cl was run?
**A.** The Cures/total was 13.

**Q.** What about the Cures/total (Mus musculus [7]) of the same compound?
**A.** Its Cures/total is 16.

**Q.** And the Cures/total (Mus musculus [8])?
**A.** Its Cures/total is 0.

**Q.** What about the Cures/total (Mus musculus [9]) of the same compound?
**A.** The Cures/total was 11.

**Q.** What about the ED50 (Mus musculus [10]) of the same compound?
**A.** Its ED50 is 14 mg/kg.

**Q.** And the Cures/total (Mus musculus [11])?
**A.** The Cures/total was 1.

**Q.** What about the Cures/total (Mus musculus [12]) of the same compound?
**A.** The Cures/total was 5.

**Q.** What about the Cures/total (Mus musculus [13]) of the same compound?
**A.** The Cures/total was 14.

**Q.** And the Cures/total (Mus musculus [14])?
**A.** The Cures/total was 0.

**Q.** C/C(=N\NC(=N)N)c1cc(/C(C)=N/NC(=N)N)cc([N+](=O)[O-])c1.Cl was tested. Which Cures/total (Mus musculus [15]) did it give?
**A.** Its Cures/total is 9.

**Q.** What about the Cures/total (Mus musculus [16]) of the same compound?
**A.** The Cures/total was 0.

**Q.** What about the Cures/total (Mus musculus [17]) of the same compound?
**A.** The Cures/total was 12.

**Q.** And the Cures/total (Mus musculus [18])?
**A.** The Cures/total was 1.

**Q.** And the Cures/total (Mus musculus [19])?
**A.** The Cures/total was 0.

**Q.** What about the Cures/total (Mus musculus [5]) of the same compound?
**A.** The Cures/total was 0.

**Q.** And the Cures/total (Mus musculus [20])?
**A.** The Cures/total was 1.

**Q.** What about the Cures/total (Mus musculus [21]) of the same compound?
**A.** Its Cures/total is 3.

**Q.** What does the source list for CCCC/C(=N\NC(=N)N)c1cccc(/C(CCCC)=N/NC(=N)N)c1.Cl?
**A.** Cures/total (Mus musculus [2]): 0; Cures/total (Mus musculus [3]): 0; Cures/total (Mus musculus [22]): 0

**Q.** C/C(=N\NC(=N)N)c1cc(/C(C)=N/NC(=N)N)cc(/C(C)=N/NC(=N)N)c1.Cl was tested. Which Cures/total (Mus musculus [23]) did it give?
**A.** Its Cures/total is 9.

**Q.** What about the Cures/total (Mus musculus [2]) of the same compound?
**A.** The Cures/total was 0.

**Q.** And the Cures/total (Mus musculus [24])?
**A.** Its Cures/total is 19.

**Q.** And the Cures/total (Mus musculus [25])?
**A.** The Cures/total was 10.

**Q.** And the Cures/total (Mus musculus [26])?
**A.** Its Cures/total is 4.

**Q.** And the Cures/total (Mus musculus [27])?
**A.** Its Cures/total is 10.

**Q.** What about the Cures/total (Mus musculus [28]) of the same compound?
**A.** Its Cures/total is 20.

**Q.** What about the Cures/total (Mus musculus [3]) of the same compound?
**A.** Its Cures/total is 0.

**Q.** And the Cures/total (Mus musculus [29])?
**A.** Its Cures/total is 20.

**Q.** What about the ED50 (Mus musculus [10]) of the same compound?
**A.** Its ED50 is 0.47 mg/kg.

**Q.** And the Cures/total (Mus musculus [30])?
**A.** Its Cures/total is 20.

**Q.** And the Cures/total (Mus musculus [31])?
**A.** The Cures/total was 0.

**Q.** And the “Mice cured (number)” value (Mus musculus [32])?
**A.** The value was 10.

**Q.** What about the Cures/total (Mus musculus [33]) of the same compound?
**A.** Its Cures/total is 8.

**Q.** What about the Cures/total (Mus musculus [34]) of the same compound?
**A.** Its Cures/total is 0.

**Q.** Br.C/C(=N\NC1=NCCN1)c1cccc(/C(C)=N/NC2=NCCN2)c1 was tested. Which Cures/total (Mus musculus [19]) did it give?
**A.** Its Cures/total is 0.

**Q.** What about the Cures/total (Mus musculus [35]) of the same compound?
**A.** The Cures/total was 0.

**Q.** And the Cures/total (Mus musculus [3])?
**A.** Its Cures/total is 0.

**Q.** And the Cures/total (Mus musculus [36])?
**A.** Its Cures/total is 0.

**Q.** With C/C(=N\NC(=N)N)c1cc(O)cc(/C(C)=N/NC(=N)N)c1.Cl as the compound, how does the Cures/total (Mus musculus [37]) read?
**A.** Its Cures/total is 1.

**Q.** And the Cures/total (Mus musculus [2])?
**A.** The Cures/total was 0.

**Q.** And the Cures/total (Mus musculus [38])?
**A.** The Cures/total was 9.

**Q.** And the Cures/total (Mus musculus [39])?
**A.** The Cures/total was 16.

**Q.** What about the ED50 (Mus musculus [10]) of the same compound?
**A.** The ED50 was 7.3 mg/kg.

**Q.** What about the Cures/total (Mus musculus [40]) of the same compound?
**A.** Its Cures/total is 0.

**Q.** And the Cures/total (Mus musculus [41])?
**A.** Its Cures/total is 14.

**Q.** And the Cures/total (Mus musculus [42])?
**A.** Its Cures/total is 7.

**Q.** Which results are given for C/C(=N\NC(=N)N)c1cccc(/C(C)=N/NC(=N)N)c1[N+](=O)[O-].Cl?
**A.** Cures/total (Mus musculus [35]): 0; Cures/total (Mus musculus [3]): 0; Cures/total (Mus musculus [5]): 0
